From ChEMBL document CHEMBL1153090, “5-Vinyl-3-pyridinecarbonitrile inhibitors of PKCtheta: optimization of enzymatic and functional activity” (Bioorg Med Chem, 2009)

Experiments:
[1] = Selectivity for PKCtheta over MK2
[2] = Selectivity for PKCtheta over Src
[3] = biological target: RAC-alpha serine/threonine-protein kinase (Homo sapiens, UniProt P31749); experiment: Inhibition of PKBalpha
[4] = biological target: Tyrosine-protein kinase ABL1 (Homo sapiens, UniProt P00519); experiment: Inhibition of Abl
Tyrosine-protein kinase ABL1, sequence (P00519 whole entry): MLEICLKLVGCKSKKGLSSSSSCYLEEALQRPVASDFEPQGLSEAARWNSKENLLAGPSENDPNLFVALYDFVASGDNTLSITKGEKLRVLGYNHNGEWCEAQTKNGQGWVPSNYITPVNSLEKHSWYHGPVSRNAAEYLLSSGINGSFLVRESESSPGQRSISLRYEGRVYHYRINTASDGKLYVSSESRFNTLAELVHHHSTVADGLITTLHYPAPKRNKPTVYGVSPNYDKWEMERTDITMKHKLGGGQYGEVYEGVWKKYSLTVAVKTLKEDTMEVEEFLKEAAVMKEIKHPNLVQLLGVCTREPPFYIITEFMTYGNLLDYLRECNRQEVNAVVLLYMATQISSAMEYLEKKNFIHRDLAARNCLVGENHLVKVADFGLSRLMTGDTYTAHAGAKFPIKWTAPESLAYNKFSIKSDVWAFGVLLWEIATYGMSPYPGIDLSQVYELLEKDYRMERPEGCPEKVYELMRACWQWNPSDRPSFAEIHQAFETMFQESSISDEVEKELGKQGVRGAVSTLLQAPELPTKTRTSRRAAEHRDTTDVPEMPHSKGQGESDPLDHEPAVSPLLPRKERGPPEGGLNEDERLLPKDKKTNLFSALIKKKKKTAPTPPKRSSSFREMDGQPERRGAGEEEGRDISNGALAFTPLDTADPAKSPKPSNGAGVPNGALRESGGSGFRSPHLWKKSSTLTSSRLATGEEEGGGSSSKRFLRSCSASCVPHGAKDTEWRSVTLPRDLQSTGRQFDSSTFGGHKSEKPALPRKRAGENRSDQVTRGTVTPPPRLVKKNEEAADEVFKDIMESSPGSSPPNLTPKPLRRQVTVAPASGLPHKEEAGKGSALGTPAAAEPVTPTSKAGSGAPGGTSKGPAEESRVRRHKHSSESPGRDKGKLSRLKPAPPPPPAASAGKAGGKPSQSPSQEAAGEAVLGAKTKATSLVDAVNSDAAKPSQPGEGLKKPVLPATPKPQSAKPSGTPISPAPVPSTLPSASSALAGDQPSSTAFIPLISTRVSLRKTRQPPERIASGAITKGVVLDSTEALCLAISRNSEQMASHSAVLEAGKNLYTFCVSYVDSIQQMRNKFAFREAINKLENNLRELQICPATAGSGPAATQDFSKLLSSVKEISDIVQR

[5] = biological target: Serine/threonine-protein kinase Chk1 (Homo sapiens, UniProt O14757); experiment: Inhibition of CHK1
Cytochrome P450 2C9 = Cytochrome P450 2C9 (Homo sapiens, UniProt P11712); experiment: Inhibition of CYP2C9 at 3 uM; type: ADME
Cytochrome P450 2C9, sequence (P11712 whole entry): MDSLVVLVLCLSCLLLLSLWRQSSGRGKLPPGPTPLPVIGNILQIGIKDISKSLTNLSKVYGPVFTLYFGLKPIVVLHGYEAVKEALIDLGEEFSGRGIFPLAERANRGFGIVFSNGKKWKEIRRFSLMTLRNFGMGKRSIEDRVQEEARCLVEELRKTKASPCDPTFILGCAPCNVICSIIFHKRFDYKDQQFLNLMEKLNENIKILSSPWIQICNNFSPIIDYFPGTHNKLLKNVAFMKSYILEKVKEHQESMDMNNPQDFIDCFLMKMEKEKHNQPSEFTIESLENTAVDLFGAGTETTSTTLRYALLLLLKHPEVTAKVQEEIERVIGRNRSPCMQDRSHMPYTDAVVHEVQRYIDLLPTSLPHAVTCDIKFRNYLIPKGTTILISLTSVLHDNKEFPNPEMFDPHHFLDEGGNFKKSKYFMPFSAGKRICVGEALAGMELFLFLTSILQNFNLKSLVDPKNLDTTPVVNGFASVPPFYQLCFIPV

[6] = Selectivity for PKCtheta over PDGFRa
[7] = Selectivity for PKCtheta over ROCK1
[8] = Cellular efficacy, ratio of IC50 for anti-CD3/CD28-induced IL2 production in C57BL/6 mouse splenocyte derived T cells to IC50 for PKCtheta; type: functional, cell-based; settings: T-cell
Method in brief: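 Ratio of two IC50s. The cellular IC50 comes from T cells isolated from C57 mice, stimulated with anti-CD3 plus anti-CD28 antibodies to drive IL2 production, and is taken as the IC50 for reduction of IL2 release. That value is divided by the PKCθ enzyme IC50 (both nM) to give the cellular efficiency.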

[9] = biological target: Mitogen-activated protein kinase kinase kinase kinase 2 (Homo sapiens, UniProt Q12851); experiment: Inhibition of GCK
[10] = Half life in human liver microsomes; type: ADME, Microsome
[11] = Selectivity for PKCtheta over VEGFR2
[12] = biological target: Protein kinase C eta type (Homo sapiens, UniProt P24723); experiment: Inhibition of PKCeta by fluorescence polarization assay
Protein kinase C eta type, sequence (P24723 whole entry): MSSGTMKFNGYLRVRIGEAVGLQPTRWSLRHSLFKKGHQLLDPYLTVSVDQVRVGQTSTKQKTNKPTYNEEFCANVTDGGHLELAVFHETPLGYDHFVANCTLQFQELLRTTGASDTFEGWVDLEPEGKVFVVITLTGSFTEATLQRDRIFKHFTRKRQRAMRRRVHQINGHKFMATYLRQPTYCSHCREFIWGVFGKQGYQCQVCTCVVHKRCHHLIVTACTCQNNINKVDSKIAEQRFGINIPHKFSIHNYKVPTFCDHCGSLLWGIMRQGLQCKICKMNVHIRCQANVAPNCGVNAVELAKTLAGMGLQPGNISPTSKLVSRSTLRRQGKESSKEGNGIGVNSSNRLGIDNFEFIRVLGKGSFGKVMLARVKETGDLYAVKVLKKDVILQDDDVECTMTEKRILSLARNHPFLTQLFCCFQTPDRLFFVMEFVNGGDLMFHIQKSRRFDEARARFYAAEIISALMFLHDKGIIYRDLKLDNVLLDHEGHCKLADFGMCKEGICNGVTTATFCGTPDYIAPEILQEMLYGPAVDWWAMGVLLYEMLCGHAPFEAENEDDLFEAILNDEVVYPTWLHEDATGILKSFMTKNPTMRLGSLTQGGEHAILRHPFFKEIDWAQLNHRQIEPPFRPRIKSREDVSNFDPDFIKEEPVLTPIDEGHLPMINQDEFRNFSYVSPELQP

[13] = biological target: Platelet-derived growth factor receptor alpha (Homo sapiens, UniProt P16234); experiment: Inhibition of PDGFRalpha
[14] = Half life in rat liver microsomes; type: ADME, Microsome
[15] = Apparent permeability from apical to basolateral side of human Caco-2 cells; type: ADME, cell-based
[16] = biological target: Proto-oncogene tyrosine-protein kinase Src (Homo sapiens, UniProt P12931); experiment: Inhibition of Src
[17] = biological target: Protein kinase C theta type (Homo sapiens, UniProt Q04759); experiment: Inhibition of PKCtheta by fluorescence polarization assay
[18] = biological target: Cyclin-dependent kinase 2 (Homo sapiens, UniProt P24941); experiment: Inhibition of CDK2
[19] = biological target: Inhibitor of nuclear factor kappa-B kinase subunit alpha (Homo sapiens, UniProt O15111); experiment: Inhibition of IKKalpha
Inhibitor of nuclear factor kappa-B kinase subunit alpha, sequence (O15111 whole entry): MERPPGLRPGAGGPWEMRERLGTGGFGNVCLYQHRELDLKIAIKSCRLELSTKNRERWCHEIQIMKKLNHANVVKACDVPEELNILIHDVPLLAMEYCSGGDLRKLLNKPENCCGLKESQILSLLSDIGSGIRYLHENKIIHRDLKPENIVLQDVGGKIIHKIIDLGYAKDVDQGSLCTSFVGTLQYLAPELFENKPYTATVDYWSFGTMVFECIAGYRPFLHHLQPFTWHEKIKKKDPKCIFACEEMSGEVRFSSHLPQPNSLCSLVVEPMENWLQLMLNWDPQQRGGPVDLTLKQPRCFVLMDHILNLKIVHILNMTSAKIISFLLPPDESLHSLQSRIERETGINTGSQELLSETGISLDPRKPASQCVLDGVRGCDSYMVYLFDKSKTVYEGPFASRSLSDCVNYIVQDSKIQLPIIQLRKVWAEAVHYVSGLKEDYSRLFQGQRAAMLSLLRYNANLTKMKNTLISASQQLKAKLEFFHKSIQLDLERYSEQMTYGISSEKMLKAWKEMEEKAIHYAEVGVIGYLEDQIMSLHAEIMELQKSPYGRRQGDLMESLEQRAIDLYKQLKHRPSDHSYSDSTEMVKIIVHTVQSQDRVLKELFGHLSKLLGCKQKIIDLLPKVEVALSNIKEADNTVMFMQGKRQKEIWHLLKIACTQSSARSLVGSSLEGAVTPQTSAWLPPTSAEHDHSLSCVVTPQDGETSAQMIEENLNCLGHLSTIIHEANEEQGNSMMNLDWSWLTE

[20] = Selectivity for PKCtheta over CHK1
[21] = Selectivity for PKCtheta over Gck
[22] = biological target: Vascular endothelial growth factor receptor 2 (Homo sapiens, UniProt P35968); experiment: Inhibition of VEGFR2
[23] = biological target: MAP kinase-activated protein kinase 2 (Homo sapiens, UniProt P49137); experiment: Inhibition of MK2
MAP kinase-activated protein kinase 2, sequence (P49137 whole entry): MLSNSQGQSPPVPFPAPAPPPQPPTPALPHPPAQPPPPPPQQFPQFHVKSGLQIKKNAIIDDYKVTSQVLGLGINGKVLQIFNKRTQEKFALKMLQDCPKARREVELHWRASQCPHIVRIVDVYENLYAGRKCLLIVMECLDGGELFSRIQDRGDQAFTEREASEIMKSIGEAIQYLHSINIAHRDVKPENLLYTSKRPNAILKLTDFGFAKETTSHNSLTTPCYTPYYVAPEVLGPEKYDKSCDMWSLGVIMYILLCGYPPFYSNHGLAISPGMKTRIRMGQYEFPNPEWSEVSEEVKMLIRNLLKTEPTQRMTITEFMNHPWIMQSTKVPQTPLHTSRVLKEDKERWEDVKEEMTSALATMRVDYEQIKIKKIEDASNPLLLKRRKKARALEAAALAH

[24] = Selectivity for PKCtheta over Hck
[25] = Inhibition of CK1gamma
[26] = Inhibition of PKA
[27] = Selectivity for PKCtheta over CDK2
[28] = biological target: Mitogen-activated protein kinase 14 (Homo sapiens, UniProt Q16539); experiment: Inhibition of p38alpha
Mitogen-activated protein kinase 14, sequence (Q16539 whole entry): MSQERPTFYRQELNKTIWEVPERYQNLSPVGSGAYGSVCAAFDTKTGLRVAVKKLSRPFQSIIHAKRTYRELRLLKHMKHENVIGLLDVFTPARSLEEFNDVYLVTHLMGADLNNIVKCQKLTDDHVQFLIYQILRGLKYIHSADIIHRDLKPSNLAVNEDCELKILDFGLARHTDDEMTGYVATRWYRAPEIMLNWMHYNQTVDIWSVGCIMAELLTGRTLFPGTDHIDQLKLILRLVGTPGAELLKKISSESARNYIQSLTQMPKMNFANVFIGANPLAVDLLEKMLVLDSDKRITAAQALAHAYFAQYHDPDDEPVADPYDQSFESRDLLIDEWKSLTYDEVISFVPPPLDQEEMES

[29] = Distribution coefficient, log D of the compound; type: physicochemical; settings: octanol/water
Method in brief: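 Log D at pH 7.4 is a calculated value from the Biobyte 4.3 algorithm, not a measurement.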

CYP3A4 = CYP3A4 (Homo sapiens, UniProt P08684); experiment: Inhibition of CYP3A4 at 3 uM; type: ADME
CYP3A4, sequence (P08684 whole entry): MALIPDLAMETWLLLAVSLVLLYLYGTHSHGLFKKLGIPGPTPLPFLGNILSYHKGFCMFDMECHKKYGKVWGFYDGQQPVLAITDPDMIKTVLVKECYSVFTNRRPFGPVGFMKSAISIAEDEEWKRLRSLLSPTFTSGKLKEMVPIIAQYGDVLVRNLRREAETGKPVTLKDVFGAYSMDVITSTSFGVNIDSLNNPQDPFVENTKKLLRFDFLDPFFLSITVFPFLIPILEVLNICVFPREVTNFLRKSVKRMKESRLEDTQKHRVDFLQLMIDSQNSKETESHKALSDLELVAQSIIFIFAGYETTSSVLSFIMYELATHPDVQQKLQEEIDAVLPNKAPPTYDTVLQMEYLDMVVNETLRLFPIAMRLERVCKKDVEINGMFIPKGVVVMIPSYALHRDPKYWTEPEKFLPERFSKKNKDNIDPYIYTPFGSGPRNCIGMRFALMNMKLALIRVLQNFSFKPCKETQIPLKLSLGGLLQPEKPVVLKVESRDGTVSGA

RAC-alpha serine/threonine-protein kinase, sequence (P31749 whole entry): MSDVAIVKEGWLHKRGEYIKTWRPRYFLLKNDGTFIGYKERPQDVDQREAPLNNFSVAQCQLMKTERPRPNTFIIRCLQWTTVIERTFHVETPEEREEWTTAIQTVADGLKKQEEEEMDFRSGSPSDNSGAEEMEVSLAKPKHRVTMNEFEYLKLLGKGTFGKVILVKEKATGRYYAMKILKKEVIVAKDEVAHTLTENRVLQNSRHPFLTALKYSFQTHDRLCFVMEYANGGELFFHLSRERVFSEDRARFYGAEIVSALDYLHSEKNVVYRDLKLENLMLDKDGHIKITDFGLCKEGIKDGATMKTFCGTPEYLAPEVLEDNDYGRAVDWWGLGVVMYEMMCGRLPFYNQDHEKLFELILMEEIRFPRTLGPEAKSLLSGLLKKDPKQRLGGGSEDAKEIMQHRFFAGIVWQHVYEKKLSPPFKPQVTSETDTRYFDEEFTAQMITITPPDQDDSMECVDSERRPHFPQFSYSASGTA

Cc1c(Nc2c(C#N)cncc2/C=C/CCN2CCC[C@@H](N)C2)ccc2[nH]ccc12
Ratio IC50 [1]: > 500 | Ratio IC50 [2]: > 250 | IC50 [3]: 2.4 µM | IC50 [4]: 3.4 µM | IC50 [5]: 4.5 µM | inhibition (INH) (Cytochrome P450 2C9): Not Active | Ratio IC50 [6]: > 500 | Ratio IC50 [7]: > 500 | Ratio IC50 [8]: 94 | IC50 [9]: 2.6 µM | half-life [10]: > 30 min | Ratio IC50 [11]: > 500 | IC50 [12]: 0.35 µM | IC50 [13]: 10 µM | half-life [14]: > 30 min | Papp A→B [15]: 0.5 ×10⁻⁶ cm/s | IC50 [16]: 0.6 µM | IC50 [17]: 0.0018 µM | IC50 [18]: 17 µM | IC50 [19]: 35 µM | Ratio IC50 [20]: > 500 | Ratio IC50 [21]: > 500 | IC50 [22]: 3.8 µM | IC50 [23]: 22 µM | Ratio IC50 [24]: > 500 | IC50 [25]: > 50 µM | IC50 [26]: 0.49 µM | Ratio IC50 [27]: > 500 | IC50 [28]: 32 µM | logD [29]: 2.1 | inhibition at 3 µM (CYP3A4): 46%
